Rows were chosen to be rich in hits. Some 2.6% of all compounds tested hit in one or more screens of this group.
rCAG binder: r(CAG) repeat RNA binding | TO-PRO-1 dye displacement fluorescence | inhibition, % at 3 µM | AID 651821 | 370,000 compounds, 1.3% hits;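 active means inhibition above the plate cutoff, the mean of all test compounds on that plate plus 3 SD, cut at about 35% in these data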;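 further: higher means more dye released from RNA so lower well fluorescence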
NR2E3 ag-1: human photoreceptor-specific nuclear receptor agonism; inhibition of corepressor binding, % at 3.98 µM; AID 602229; CHO-S Gal4-NCOR/VP16-NR2E3 two-hybrid, luciferase; 360,000 compounds, 0.35% hits; Q9Y5X4;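 active means inhibition above the mean of all tested compounds plus 3 SD, cut at about 70% in these data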;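 further: higher means lower luciferase signal from less NR2E3 corepressor binding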
Target sequence (Q9Y5X4 whole entry, looked up, the tested form may be a part): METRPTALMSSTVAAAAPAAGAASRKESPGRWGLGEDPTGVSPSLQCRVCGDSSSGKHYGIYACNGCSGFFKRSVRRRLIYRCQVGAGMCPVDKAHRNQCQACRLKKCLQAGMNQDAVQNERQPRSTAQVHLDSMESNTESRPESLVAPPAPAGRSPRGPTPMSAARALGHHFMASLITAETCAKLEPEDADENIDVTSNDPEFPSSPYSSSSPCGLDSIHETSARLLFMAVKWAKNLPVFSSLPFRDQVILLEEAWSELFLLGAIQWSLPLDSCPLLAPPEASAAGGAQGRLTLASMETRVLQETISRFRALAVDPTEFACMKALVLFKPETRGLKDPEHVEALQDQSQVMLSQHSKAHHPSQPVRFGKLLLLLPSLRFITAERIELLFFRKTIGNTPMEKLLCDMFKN
Rev-erbA mod: modulators of human Rev-erb alpha DNA binding; 370,000 compounds, 0.79% hits; P20393; Rev-erbα–FITC-DNA binding, fluorescence polarization, 90 min; activity, % at 10 µM;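 active means activity above about 14%, limit read from the data; passing the limit was not always enough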
NR2E3 ag-2: NR2E3 (human) agonism | Q9Y5X4 | GST-NR2E3/biotin-RetCOR TR-FRET, 1536-well | inhibition of corepressor binding, % at 4.78 µM | 320,000 compounds, 0.12% hits;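 active means percent inhibition above the cutoff of mean plus 3 SD of all tested compounds, set per screening campaign, cut at about 20% in these data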
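System: GST-tagged NR2E3 plus biotinylated RetCOR corepressor; Buffer or medium: pH 7.5 Tris-based buffer; Probe or stimulus: RetCOR corepressor, biotinylated, 7 nM; Doses: compound at 4.8 µM, single dose; Schedule: 5 h incubation at 4 °C; Technique: time-resolved FRET; Evaluation: percent inhibition of TR-FRET ratio; Replication: one well per compound, singlicate testing.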
PG9 Ab binder: binds the HIV-1 gp120 antibody PG9; TR-FRET gp120-PG9 antibody binding; inhibition, % at 6.7 µM; 360,000 compounds, 0.43% hits; AID 624416; in the data active means inhibition above about 8.5%
NR2E3 ag confirm: confirmation of human NR2E3 agonists; shares compounds with NR2E3 ag-1; CHO-S mammalian two-hybrid NR2E3-NCOR, luciferase luminescence; inhibition, % at 3.98 µM; 2,300 compounds, 51% hits; AID 624378;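 active means average inhibition above a cutoff equal to the mean inhibition of all tested compounds plus one SD, cut at about 70% in these data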
VP16 counter: reduces GAL4-VP16 reporter signal in NR2E3 counterscreen | CHO-S GAL4-VP16 luciferase reporter, luminescence | inhibition, % at 3.98 µM | 2,300 compounds, 29% hits | AID 624379 | shares compounds with NR2E3 ag-1;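 active means mean inhibition above a cutoff equal to the average over all tested compounds plus one standard deviation, cut at about 70% in these data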;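 further: luciferase from a UAS reporter driven by GAL4-VP16 transactivation; higher means less reporter light so more repression of VP16 activity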
PG9 bind confirm: PG9 antibody binding, confirmed. shares compounds with PG9 Ab binder. 1,500 compounds, 90% hits. TR-FRET PG9 antibody binding, biochemical. inhibition, % at 6.7 µM; in the data active means inhibition above about 9%
PGV04 counter: counter-screen for PG9 binders: binding control antibody PGV04; shares compounds with PG9 Ab binder; 1,500 compounds, 95% hits; inhibition, % at 6.7 µM; TR-FRET PGV04 antibody-gp120 binding, biochemical; in the data active means inhibition above about 9.5%
rCAG bind conf: r(CAG) RNA repeat binding, confirmation; shares compounds with rCAG binder; TO-PRO-1 dye displacement fluorescence; inhibition, % at 3 µM; 4,300 compounds, 70% hits;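 active means inhibition above a per-plate cutoff, the mean inhibition of sample wells plus 3 SD, cut at about 35% in these data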;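 further: loss of TO-PRO-1 fluorescence as compound displaces dye from 1x1 AA loop RNA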
dCAG dye counter: DNA CAG dye complex inhibition counter-screen | shares compounds with rCAG binder | d(CAG) DNA oligo TO-PRO-1 dye displacement, fluorescence | inhibition, % at 3 µM | 4,300 compounds, 94% hits | AID 652068;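 active means inhibition above its plate's cutoff, the mean test-well inhibition plus 3 SD, cut at about 4.8% in these data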;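 further: hits displace the dye from DNA and so lower well fluorescence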
Each line names hits and unclear results; the compound was inactive in the other large screens (follow-up assays come after a bar, where shown).

C[C@H](Cc1ccc(OCC(=O)O)cc1)NC[C@H](O)c1cccc(Cl)c1	none (no result: NR2E3 ag-1, NR2E3 ag-2)
COC(=O)C1=C(c2ccc(OC(F)(F)F)cc2)C[C@@H]2CC[C@H]1N2C(=O)NC1CCCCC1	none
CCC(C)C1NC(=O)C(NC(=O)C(CC(C)C)N(C)C(=O)C2CCCN2C(=O)C(C)O)C(C)OC(=O)C(Cc2ccc(OC)cc2)N(C)C(=O)C2CCCN2C(=O)C(CC(C)C)NC(=O)[C@H](C)C(=O)[C@H](C(C)C)OC(=O)CC1O (some centres undefined)	NR2E3 ag-1 102.1 (no result: NR2E3 ag-2) | NR2E3 ag confirm 98.7 | VP16 counter 99.6
Cn1c(O)c(/C=C2\C=Nc3ccccc32)c(=O)n(C)c1=O	PG9 Ab binder 18.3 | PG9 bind confirm 13.4 | PGV04 counter 28.0
CN1C(=O)/C(=C/c2cccn2-c2ccc3ccccc3c2)C(=O)NC1=S	rCAG binder 63.0 | rCAG bind conf inactive | dCAG dye counter 15.8
C[C@]12CC[C@H](O)CC1=CCC1C2CC[C@]2(C)C(=O)CC[C@@H]12 (some centres undefined)	none (no result: rCAG binder, NR2E3 ag-1, NR2E3 ag-2, PG9 Ab binder)
NC(=S)c1cn(C2OC(CO)C(O)C2O)c2ncnc(N)c12 (centres undefined)	NR2E3 ag-1 103 | NR2E3 ag confirm 98 | VP16 counter 88
CCC(C)C(NC(=O)CCCNC(=O)CCC(=O)OC1O[C@H]2OC3(C)CC[C@H]4[C@H](C)CCC(C1C)C24OO3)C(=O)O (some centres undefined)	NR2E3 ag-1 95.1 | NR2E3 ag confirm 94.2 | VP16 counter 70.8
CC(=O)OC1C(O)C(C)OC(OC2C(OC(=O)C3CCC4C(C3)OC3(CC(OC(=O)/C=C/c5ccccc5)C(C)CO3)C43CO3)OC(C)C(O)C2OC(C)=O)C1O (centres undefined)	NR2E3 ag-1 103.0 (no result: NR2E3 ag-2) | NR2E3 ag confirm 99.3 | VP16 counter 99.4
COc1cccc(C2CCN(C)C2)c1 (centres undefined)	none (no result: NR2E3 ag-2)
CCC(=O)O[C@H]1CCC2C3CCC4=CC(=O)CC[C@]4(C)C3CC[C@@]21C (some centres undefined)	none (no result: rCAG binder, NR2E3 ag-1, NR2E3 ag-2, PG9 Ab binder)
COc1ccc(CC(=O)N2CCN(C)CC2)cc1	none
c1ccc2c(c1)-c1cccc3cccc-2c13	none
CC1=CC2OC3CC4OC(=O)C=CC=CC(C(C)O)OCC(O)C(C)CC(=O)OCC2(CC1O)C4(C)C31CO1 (centres undefined)	NR2E3 ag-1 101.5 (no result: NR2E3 ag-2) | NR2E3 ag confirm 100.1 | VP16 counter 98.6
COC(=O)C12OCC34C(CC5C(C)=C(O)C(=O)CC5(C)C3C(O)C1O)OC(=O)C(OC(=O)/C=C(\C)C(C)C)C24 (centres undefined)	NR2E3 ag-1 103 (no result: NR2E3 ag-2) | NR2E3 ag confirm 100 | VP16 counter 100
CCC(=NCCOc1ccc(Cl)cc1)c1c(O)n(C)c(=O)n(C)c1=O	NR2E3 ag-1 79.2 | NR2E3 ag confirm 95.6 | VP16 counter 82.9
CC(=O)OC[C@]12CCC(C)=C[C@H]1O[C@@H]1[C@H](O)[C@@H](OC(C)=O)[C@@]2(C)[C@]12CO2	NR2E3 ag-1 102 | NR2E3 ag confirm 100 | VP16 counter 99
c1cncc(-c2ccc3n2Cc2cnnn2-c2ccccc2-3)c1	none (no result: NR2E3 ag-1, NR2E3 ag-2, PG9 Ab binder)
O=C1C=C2C=C[C@@H]3C[C@@]2(O1)[C@H]1CCCCN31	none (no result: rCAG binder, NR2E3 ag-1, NR2E3 ag-2, PG9 Ab binder)
CNC(=O)Oc1cccc2c1OC(C)(C)C2	none (no result: rCAG binder, NR2E3 ag-1, NR2E3 ag-2, PG9 Ab binder)
COC(COC(N)=O)C1=C(N2CC2)C(=O)C(C)=C(N2CC2)C1=O (centres undefined)	none (no result: NR2E3 ag-2)
Cc1cccc(Cc2cnc[nH]2)c1C	none (no result: rCAG binder, NR2E3 ag-1, NR2E3 ag-2, PG9 Ab binder)
CN1CCc2cc3c(cc2C1O)OCO3 (centres undefined)	none (no result: rCAG binder, NR2E3 ag-1, NR2E3 ag-2, PG9 Ab binder)
C[C@@H]1CC[C@H]2[C@@H](C)C(=O)O[C@@H]3OC4(C)CC[C@@H]1[C@]32OO4	none (no result: rCAG binder, NR2E3 ag-1, NR2E3 ag-2, PG9 Ab binder)
Nc1ncnc2c1ccn2[C@@H]1O[C@H](CO)[C@@H](O)[C@H]1O	NR2E3 ag-1 100 | NR2E3 ag confirm 98 | VP16 counter 89
CCC1C(=O)OCC1Cc1cncn1C (centres undefined)	none (no result: rCAG binder, NR2E3 ag-1, NR2E3 ag-2, PG9 Ab binder)
COc1cccc2c1N=C1CCCC3CN(C(C)=O)CCC123 (centres undefined)	none (no result: NR2E3 ag-2)
CC(=O)c1cn(Cc2ccccc2F)c2ccccc12	NR2E3 ag-1 83.2 (no result: NR2E3 ag-2) | NR2E3 ag confirm 90.1 | VP16 counter 74.9
O=S(=O)(c1ccccc1)C1CN1c1c(F)c(F)c(F)c(F)c1F (centres undefined)	none (no result: NR2E3 ag-2)
CC(=O)OC1C(=O)OCC23CCC4(C)OC4C2OC2CC(OC(=O)C=CC=CC(=O)OCCC1C)C3(C)C21CO1 (centres undefined)	NR2E3 ag-1 102 (no result: NR2E3 ag-2) | NR2E3 ag confirm 99 | VP16 counter 99
COC(=O)C1=C(c2ccc(C(C)=O)cc2)C[C@@H]2CC[C@H]1N2C(=O)N1CCC(O)(c2ccc(Cl)cc2)CC1	none
CC(=NNC(=S)N1CC2CCC(CC2)C1)c1nccs1	NR2E3 ag-1 96.1 (no result: NR2E3 ag-2) | NR2E3 ag confirm 100.3 | VP16 counter 84.8
CC(=O)OC1(C)CC(C)C(=O)C(C(O)CC2CC(=O)NC(=O)C2)C1 (centres undefined)	NR2E3 ag-1 105 (no result: NR2E3 ag-2) | NR2E3 ag confirm 99 | VP16 counter 99
CC(C)c1ccc(N2C(=O)NC(=O)/C(=C\c3cnc(-c4ccccc4)nc3)C2=O)cc1	none
C=C1C(=O)O[C@@H]2C[C@@H](C)[C@@H]3C=CC(=O)[C@@]3(C)[C@@H](O)[C@H]12	NR2E3 ag-1 99.5 | NR2E3 ag confirm 99.3 | VP16 counter inactive
CC(C)NCC(O)c1ccccc1Cl (centres undefined)	none (no result: rCAG binder, NR2E3 ag-1, NR2E3 ag-2, PG9 Ab binder)
CC1=C(N2CC2)C(=O)C(CO)=C(N2CC2)C1=O	none (no result: NR2E3 ag-2) | NR2E3 ag confirm 99.4 | VP16 counter 96.4
COC(=O)C1=C(c2ccc(-c3ccccc3)c(F)c2)C[C@@H]2CC[C@H]1N2C(=O)NCCOc1ccc(OC)cc1	none
CC(O)C1C=CC=CC(=O)OC2CC3OC4C5OC5(C)CCC4(COC(=O)C4OC4(C)C(O)CO1)C2(C)C31CO1 (centres undefined)	NR2E3 ag-1 101 (no result: NR2E3 ag-2) | NR2E3 ag confirm 99 | VP16 counter 97
CCC(C)NC(=O)CCC(=O)OC1O[C@H]2OC3(C)CC[C@H]4[C@H](C)CCC(C1C)C24OO3 (some centres undefined)	NR2E3 ag-1 102.8 (no result: NR2E3 ag-2) | NR2E3 ag confirm 97.2 | VP16 counter 74.7
CC(=O)[O][Hg][c]1ccccc1	none (no result: rCAG binder, NR2E3 ag-1, NR2E3 ag-2, PG9 Ab binder)

Bioassay records as filed in PubChem.
